ChEMBL document CHEMBL3734675, “Synthesis, antimycobacterial and antibacterial activity of fluoroquinolone derivatives containing an 3-alkoxyimino-4-(cyclopropylanimo)methylpyrrolidine moiety” (2015)
Converted amounts (≈) assume the structure as drawn.

Legend:
Assay type in all cases: functional
Escherichia coli [1] = experiment: Antibacterial activity against extended-spectrum beta-lactamase producing Escherichia coli 14-1 after 18 to 24 hrs by two-fold serial dilution method
Procedure, shortened: (§1)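 Twofold serial dilution in agar media against Gram-positive and Gram-negative strains. Plates incubated at 35 °C for 18–24 h. MIC read as the lowest compound concentration giving complete inhibition of bacterial growth.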

[2] = system: Staphylococcus epidermidis; experiment: Antibacterial activity against methicillin-resistant Staphylococcus epidermidis 14-39 after 18 to 24 hrs by two-fold serial dilution method
Procedure, shortened: (§2)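 Agar media, standard twofold serial dilution. MIC is the lowest concentration giving complete inhibition of bacterial growth after incubation at 35 °C for 18–24 h. Ciprofloxacin and levofloxacin were run as comparators.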

Staphylococcus aureus [3] = experiment: Antibacterial activity against methicillin-sensitive Staphylococcus aureus 14-1 after 18 to 24 hrs by two-fold serial dilution method; procedure, shortened: as §1
[4] = system: Mycobacterium tuberculosis; experiment: Antimycobacterial activity against Mycobacterium tuberculosis H37Rv ATCC 27294 incubated for 7 days by microplate Alamar Blue assay; conditions: H37Rv ATCC 27294, 168 h
Procedure, shortened: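 Fluorescence read-out. MIC is the lowest concentration that reduces fluorescence by at least 90% relative to the mean of replicate bacterium-only controls. Isoniazid and rifampicin were included as reference drugs.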

Escherichia coli [5] = experiment: Antibacterial activity against Escherichia coli 14-1 after 18 to 24 hrs by two-fold serial dilution method; procedure, shortened: as §1
Enterococcus faecalis [6] = experiment: Potency index, ratio of ciprofloxacin MIC to compound MIC for Enterococcus faecalis 14-2
Enterococcus faecium [7] = experiment: Potency index, ratio of ciprofloxacin MIC to compound MIC for Enterococcus faecium 14-2
Enterococcus faecium [8] = experiment: Antibacterial activity against Enterococcus faecium 14-5 after 18 to 24 hrs by two-fold serial dilution method; procedure, shortened: as §1
[9] = system: Staphylococcus epidermidis; experiment: Antibacterial activity against methicillin-resistant Staphylococcus epidermidis 14-21 after 18 to 24 hrs by two-fold serial dilution method; procedure, shortened: as §2
Enterococcus faecium [10] = experiment: Potency index, ratio of ciprofloxacin MIC to compound MIC for Enterococcus faecium 14-6
Pseudomonas aeruginosa [11] = experiment: Antibacterial activity against Pseudomonas aeruginosa 14-14 after 18 to 24 hrs by two-fold serial dilution method; procedure, shortened: as §1
[12] = system: Staphylococcus epidermidis; experiment: Potency index, ratio of ciprofloxacin MIC to compound MIC for methicillin-resistant Staphylococcus epidermidis 14-39
Enterococcus faecalis [13] = experiment: Antibacterial activity against Enterococcus faecalis 14-1 after 18 to 24 hrs by two-fold serial dilution method; procedure, shortened: as §1
Enterococcus faecium [14] = experiment: Potency index, ratio of levofloxacin MIC to compound MIC for Enterococcus faecium 14-5
[15] = system: Staphylococcus epidermidis; experiment: Antibacterial activity against methicillin-sensitive Staphylococcus epidermidis 14-2 after 18 to 24 hrs by two-fold serial dilution method; procedure, shortened: as §1
Enterococcus faecium [16] = experiment: Antibacterial activity against Enterococcus faecium 14-6 after 18 to 24 hrs by two-fold serial dilution method; procedure, shortened: as §1
Staphylococcus aureus [17] = experiment: Antibacterial activity against methicillin-sensitive Staphylococcus aureus 14-3 after 18 to 24 hrs by two-fold serial dilution method; procedure, shortened: as §1
[18] = system: Staphylococcus epidermidis; experiment: Potency index, ratio of levofloxacin MIC to compound MIC for methicillin-resistant Staphylococcus epidermidis 14-39
Staphylococcus aureus [19] = experiment: Potency index, ratio of ciprofloxacin MIC to compound MIC for methicillin-resistant Staphylococcus aureus 14-5
Escherichia coli [20] = experiment: Antibacterial activity against extended-spectrum beta-lactamase producing Escherichia coli 14-2 after 18 to 24 hrs by two-fold serial dilution method; procedure, shortened: as §1
[21] = system: Staphylococcus epidermidis; experiment: Antibacterial activity against methicillin-resistant Staphylococcus epidermidis 14-22 after 18 to 24 hrs by two-fold serial dilution method; procedure, shortened: as §2
Pseudomonas aeruginosa [22] = experiment: Antibacterial activity against Pseudomonas aeruginosa ATCC 27853 after 18 to 24 hrs by two-fold serial dilution method; procedure, shortened: as §1
Klebsiella pneumoniae [23] = experiment: Antibacterial activity against Klebsiella pneumoniae 14-1 after 18 to 24 hrs by two-fold serial dilution method; procedure, shortened: as §1
Staphylococcus aureus [24] = experiment: Antibacterial activity against methicillin-sensitive Staphylococcus aureus 14-4 after 18 to 24 hrs by two-fold serial dilution method; procedure, shortened: as §1
[25] = system: Staphylococcus epidermidis; experiment: Potency index, ratio of ciprofloxacin MIC to compound MIC for methicillin-resistant Staphylococcus epidermidis 14-37
Klebsiella pneumoniae [26] = experiment: Antibacterial activity against extended-spectrum beta-lactamase producing Klebsiella pneumoniae 14-17 after 18 to 24 hrs by two-fold serial dilution method; procedure, shortened: as §1
[27] = system: Staphylococcus epidermidis; experiment: Potency index, ratio of levofloxacin MIC to compound MIC for methicillin-resistant Staphylococcus epidermidis 14-37
Staphylococcus aureus [28] = experiment: Potency index, ratio of ciprofloxacin MIC to compound MIC for methicillin-resistant Staphylococcus aureus 14-4
Klebsiella pneumoniae [29] = experiment: Antibacterial activity against extended-spectrum beta-lactamase producing Klebsiella pneumoniae 14-18 after 18 to 24 hrs by two-fold serial dilution method; procedure, shortened: as §1
[30] = system: Staphylococcus epidermidis; experiment: Potency index, ratio of levofloxacin MIC to compound MIC for methicillin-resistant Staphylococcus epidermidis 14-21
Staphylococcus aureus [31] = experiment: Potency index, ratio of levofloxacin MIC to compound MIC for methicillin-resistant Staphylococcus aureus 14-4
Klebsiella pneumoniae [32] = experiment: Antibacterial activity against Klebsiella pneumoniae 14-3 after 18 to 24 hrs by two-fold serial dilution method; procedure, shortened: as §1
Pseudomonas aeruginosa [33] = experiment: Antibacterial activity against Pseudomonas aeruginosa 14-9 after 18 to 24 hrs by two-fold serial dilution method; procedure, shortened: as §1
Enterococcus faecium [34] = experiment: Potency index, ratio of levofloxacin MIC to compound MIC for Enterococcus faecium 14-2
Klebsiella pneumoniae [35] = experiment: Antibacterial activity against Klebsiella pneumoniae 14-4 after 18 to 24 hrs by two-fold serial dilution method; procedure, shortened: as §1
Pseudomonas aeruginosa [36] = experiment: Antibacterial activity against Pseudomonas aeruginosa 14-15 after 18 to 24 hrs by two-fold serial dilution method; procedure, shortened: as §1
Pseudomonas aeruginosa [37] = experiment: Antibacterial activity against Pseudomonas aeruginosa 14-16 after 18 to 24 hrs by two-fold serial dilution method; procedure, shortened: as §1
Enterococcus faecalis [38] = experiment: Potency index, ratio of levofloxacin MIC to compound MIC for Enterococcus faecalis 14-1
Staphylococcus aureus [39] = experiment: Antibacterial activity against methicillin-resistant Staphylococcus aureus 14-5 after 18 to 24 hrs by two-fold serial dilution method; procedure, shortened: as §2
Enterococcus faecium [40] = experiment: Potency index, ratio of ciprofloxacin MIC to compound MIC for Enterococcus faecium 14-5
[41] = system: Staphylococcus epidermidis; experiment: Potency index, ratio of ciprofloxacin MIC to compound MIC for methicillin-resistant Staphylococcus epidermidis 14-21
Enterococcus faecium [42] = experiment: Antibacterial activity against Enterococcus faecium 14-2 after 18 to 24 hrs by two-fold serial dilution method; procedure, shortened: as §1
Enterococcus faecalis [43] = experiment: Antibacterial activity against Enterococcus faecalis 14-2 after 18 to 24 hrs by two-fold serial dilution method; procedure, shortened: as §1
[44] = system: Staphylococcus epidermidis; experiment: Potency index, ratio of levofloxacin MIC to compound MIC for methicillin-resistant Staphylococcus epidermidis 14-22
Staphylococcus aureus [45] = experiment: Antibacterial activity against Staphylococcus aureus CMCC 26003 after 18 to 24 hrs by two-fold serial dilution method; procedure, shortened: as §1
Enterococcus faecalis [46] = experiment: Potency index, ratio of ciprofloxacin MIC to compound MIC for Enterococcus faecalis 14-1
[47] = system: Staphylococcus epidermidis; experiment: Potency index, ratio of ciprofloxacin MIC to compound MIC for methicillin-resistant Staphylococcus epidermidis 14-22
Enterococcus faecalis [48] = experiment: Potency index, ratio of levofloxacin MIC to compound MIC for Enterococcus faecalis 14-2
Escherichia coli [49] = experiment: Antibacterial activity against Escherichia coli 14-2 after 18 to 24 hrs by two-fold serial dilution method; procedure, shortened: as §1
Klebsiella pneumoniae [50] = experiment: Antibacterial activity against extended-spectrum beta-lactamase producing Klebsiella pneumoniae 14-19 after 18 to 24 hrs by two-fold serial dilution method; procedure, shortened: as §1
Enterococcus faecium [51] = experiment: Potency index, ratio of levofloxacin MIC to compound MIC for Enterococcus faecium 14-6
Escherichia coli [52] = experiment: Antibacterial activity against Escherichia coli ATCC 25922 after 18 to 24 hrs by two-fold serial dilution method; procedure, shortened: as §1
Staphylococcus aureus [53] = experiment: Potency index, ratio of levofloxacin MIC to compound MIC for methicillin-resistant Staphylococcus aureus 14-5
Staphylococcus aureus [54] = experiment: Antibacterial activity against methicillin-resistant Staphylococcus aureus 14-4 after 18 to 24 hrs by two-fold serial dilution method; procedure, shortened: as §2
Streptococcus pneumoniae = experiment: Antibacterial activity against methicillin-resistant Streptococcus pneumoniae ATCC 19615 after 18 to 24 hrs by two-fold serial dilution method; procedure, shortened: as §2
[55] = system: Staphylococcus epidermidis; experiment: Antibacterial activity against methicillin-resistant Staphylococcus epidermidis 14-37 after 18 to 24 hrs by two-fold serial dilution method; procedure, shortened: as §2
Klebsiella pneumoniae [56] = experiment: Antibacterial activity against Klebsiella pneumoniae 14-2 after 18 to 24 hrs by two-fold serial dilution method; procedure, shortened: as §1

`CO/N=C1/CN(c2c(F)cc3c(=O)c(C(=O)O)cn4c3c2OC[C@@H]4C)CC1(C)CNC1CC1` (some centres not stated) was tested, and the MIC (Escherichia coli [1]) was 4 µg/mL (≈ 8.72 µM), the MIC [2] was 2 µg/mL (≈ 4.36 µM) and the MIC (Staphylococcus aureus [3]) was 2 µg/mL (≈ 4.36 µM). It also gave an MIC90 [4] of 0.64 µg/mL (≈ 1.4 µM), an MIC (Escherichia coli [5]) of 64 µg/mL (≈ 140 µM) and a Ratio (Enterococcus faecalis [6]) of 2. For the same molecule, the Ratio (Enterococcus faecium [7]) was 2, the MIC (Enterococcus faecium [8]) was 4 µg/mL (≈ 8.72 µM) and the MIC [9] was 4 µg/mL (≈ 8.72 µM). The Ratio (Enterococcus faecium [10]) was 2, the MIC (Pseudomonas aeruginosa [11]) was 32 µg/mL (≈ 69.8 µM) and the Ratio [12] was 2. The MIC (Enterococcus faecalis [13]) was 8 µg/mL (≈ 17.4 µM), the Ratio (Enterococcus faecium [14]) was 2 and the MIC [15] was 8 µg/mL (≈ 17.4 µM). For the same molecule, the MIC (Enterococcus faecium [16]) was 8 µg/mL (≈ 17.4 µM), the MIC (Staphylococcus aureus [17]) was 0.015 µg/mL (≈ 0.0327 µM) and the Ratio [18] was 2. For the same molecule, the Ratio (Staphylococcus aureus [19]) was 2, the MIC (Escherichia coli [20]) was > 128 µg/mL and the MIC [21] was 2 µg/mL (≈ 4.36 µM). For the same molecule, the MIC (Pseudomonas aeruginosa [22]) was 16 µg/mL (≈ 34.9 µM), the MIC (Klebsiella pneumoniae [23]) was 16 µg/mL (≈ 34.9 µM) and the MIC (Staphylococcus aureus [24]) was 0.015 µg/mL (≈ 0.0327 µM). For the same molecule, the Ratio [25] was 2, the MIC (Klebsiella pneumoniae [26]) was 16 µg/mL (≈ 34.9 µM) and the Ratio [27] was 2. It also gave a Ratio (Staphylococcus aureus [28]) of 2, an MIC (Klebsiella pneumoniae [29]) of 16 µg/mL (≈ 34.9 µM) and a Ratio [30] of 2. The Ratio (Staphylococcus aureus [31]) was 2, the MIC (Klebsiella pneumoniae [32]) was 128 µg/mL (≈ 279 µM) and the MIC (Pseudomonas aeruginosa [33]) was 8 µg/mL (≈ 17.4 µM). The Ratio (Enterococcus faecium [34]) was 2, the MIC (Klebsiella pneumoniae [35]) was > 128 µg/mL and the MIC (Pseudomonas aeruginosa [36]) was 32 µg/mL (≈ 69.8 µM). The MIC (Pseudomonas aeruginosa [37]) was 32 µg/mL (≈ 69.8 µM), the Ratio (Enterococcus faecalis [38]) was 2 and the MIC (Staphylococcus aureus [39]) was 4 µg/mL (≈ 8.72 µM). The Ratio (Enterococcus faecium [40]) was 2, the Ratio [41] was 2 and the MIC (Enterococcus faecium [42]) was 4 µg/mL (≈ 8.72 µM). The MIC (Enterococcus faecalis [43]) was 0.5 µg/mL (≈ 1.09 µM), the Ratio [44] was 2 and the MIC (Staphylococcus aureus [45]) was < 0.008 µg/mL. The Ratio (Enterococcus faecalis [46]) was 2, the Ratio [47] was 2 and the Ratio (Enterococcus faecalis [48]) was 2. The MIC (Escherichia coli [49]) was 64 µg/mL (≈ 140 µM), the MIC (Klebsiella pneumoniae [50]) was 32 µg/mL (≈ 69.8 µM) and the Ratio (Enterococcus faecium [51]) was 2. The MIC (Escherichia coli [52]) was 2 µg/mL (≈ 4.36 µM), the Ratio (Staphylococcus aureus [53]) was 2 and the MIC (Staphylococcus aureus [54]) was 4 µg/mL (≈ 8.72 µM). For the same molecule, the MIC (Streptococcus pneumoniae) was 0.5 µg/mL (≈ 1.09 µM), the MIC [55] was 2 µg/mL (≈ 4.36 µM) and the MIC (Klebsiella pneumoniae [56]) was 16 µg/mL (≈ 34.9 µM).
